Values after ≈ are worked out from the molar mass of the structure shown.
How the values were obtained:
[1] = tested on: Bacillus cereus; test: Antibacterial activity against Bacillus cereus clinical isolate after 24 hrs by iodonitrotetrazolium chloride dye based microdilution assay; format: functional
Procedure, shortened: (§1)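 Fresh overnight cultures adjusted spectrophotometrically to 1×10^5 CFU/mL, giving 1.0×10^4 CFU per well in tryptic soy broth. Compounds were dissolved in 5% DMSO and tested at 0.001-1.0 mg/ml by serial dilution; 5% DMSO was the negative control. After 24 h at 37 °C, 0.2 mg/mL INT solution was added for 30 min at 37 °C and OD read at 655 nm. MIC is the lowest concentration giving significant growth inhibition versus the positive control. Duplicates, repeated three times.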

[2] = tested on: Bacillus cereus; test: Bactericidal activity against Bacillus cereus clinical isolate incubated for 24 hrs followed by re-plating on tryptic soy broth; format: functional
Procedure, shortened: (§2)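 Bacteria were grown in tryptic soy broth, 1.0×10^4 CFU per well, with compounds in 5% DMSO at 0.001-1.0 mg/ml for 24 h at 37 °C. Then 10 µL was subcultured into fresh TSB. MBC is the lowest concentration showing no growth after subculture, taken as 99.5% kill of the original inoculum. Duplicates, repeated three times.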

[3] = tested on: Micrococcus flavus; test: Antibacterial activity against Micrococcus flavus ATCC 10240 after 24 hrs by iodonitrotetrazolium chloride dye based microdilution method; format: functional; settings: ATCC 10240, 24 h; procedure, shortened: as §1
[4] = tested on: Micrococcus flavus; test: Bactericidal activity against Micrococcus flavus ATCC 10240 incubated for 24 hrs followed by re-plating on tryptic soy broth; format: functional; settings: ATCC 10240, 24 h; procedure, shortened: as §2
[5] = tested on: Staphylococcus aureus; test: Antibacterial activity against Staphylococcus aureus ATCC 6538 after 24 hrs by iodonitrotetrazolium chloride dye based microdilution method; format: functional; settings: ATCC 6538, 24 h; procedure, shortened: as §1
[6] = tested on: Staphylococcus aureus; test: Bactericidal activity against Staphylococcus aureus ATCC 6538 incubated for 24 hrs followed by re-plating on tryptic soy broth; format: functional; settings: ATCC 6538, 24 h; procedure, shortened: as §2
[7] = tested on: Listeria monocytogenes; test: Antibacterial activity against Listeria monocytogenes NCTC 7973 after 24 hrs by iodonitrotetrazolium chloride dye based microdilution method; format: functional; settings: NCTC 7973, 24 h; procedure, shortened: as §1
[8] = tested on: Listeria monocytogenes; test: Bactericidal activity against Listeria monocytogenes NCTC 7973 incubated for 24 hrs followed by re-plating on tryptic soy broth; format: functional; settings: NCTC 7973, 24 h; procedure, shortened: as §2
[9] = tested on: Enterobacter cloacae; test: Antibacterial activity against Enterobacter cloacae clinical isolate after 24 hrs by iodonitrotetrazolium chloride dye based microdilution method; format: functional; procedure, shortened: as §1
[10] = tested on: Enterobacter cloacae; test: Bactericidal activity against Enterobacter cloacae incubated for 24 hrs followed by re-plating on tryptic soy broth; format: functional; procedure, shortened: as §2
[11] = tested on: Pseudomonas aeruginosa; test: Antibacterial activity against Pseudomonas aeruginosa ATCC 27853 after 24 hrs by iodonitrotetrazolium chloride dye based microdilution method; format: functional; settings: ATCC 27853, 24 h; procedure, shortened: as §1
[12] = tested on: Pseudomonas aeruginosa; test: Bactericidal activity against Pseudomonas aeruginosa ATCC 27853 incubated for 24 hrs followed by re-plating on tryptic soy broth; format: functional; settings: ATCC 27853, 24 h; procedure, shortened: as §2
[13] = tested on: Salmonella typhimurium; test: Antibacterial activity against Salmonella typhimurium ATCC 13311 after 24 hrs by iodonitrotetrazolium chloride dye based microdilution method; format: functional, Salmonella enterica subsp. enterica serovar Typhimurium; settings: Salmonella enterica, ATCC 13311, 24 h; procedure, shortened: as §1
[14] = tested on: Salmonella typhimurium; test: Bactericidal activity against Salmonella typhimurium ATCC 13311 incubated for 24 hrs followed by re-plating on tryptic soy broth; format: functional, Salmonella enterica subsp. enterica serovar Typhimurium; settings: Salmonella enterica, ATCC 13311, 24 h; procedure, shortened: as §2
[15] = tested on: Escherichia coli; test: Antibacterial activity against Escherichia coli ATCC 35210 after 24 hrs by iodonitrotetrazolium chloride dye based microdilution method; format: functional; settings: ATCC 35210, 24 h; procedure, shortened: as §1
[16] = tested on: Escherichia coli; test: Bactericidal activity against Escherichia coli ATCC 35210 incubated for 24 hrs followed by re-plating on tryptic soy broth; format: functional; settings: ATCC 35210, 24 h; procedure, shortened: as §2
[17] = tested on: Aspergillus fumigatus; test: Antifungal activity against Aspergillus fumigatus ATCC 1022 after 72 hrs by microdilution technique; format: functional; settings: ATCC 1022, 72 h
Procedure, shortened: (§3)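 Spores were washed off malt agar with 0.85% saline containing 0.1% Tween 80 and adjusted to about 1.0×10^5 per well. Compounds in 5% DMSO were serially diluted (0.001-1.0 mg/ml) in malt broth with inoculum. Plates were shaken at 160 rpm for 72 h at 28 °C. MIC is the lowest concentration without visible growth under a binocular microscope. Three independent experiments in duplicate.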

[18] = tested on: Aspergillus fumigatus; test: Fungicidal activity against Aspergillus fumigatus ATCC 1022 incubated for 72 hrs followed by sub-culturing on broth malt medium and measured after 72 hrs; format: functional; settings: ATCC 1022, 72 h
Procedure, shortened: (§4)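 After 72 h exposure in malt broth, 2 µL from test wells was subcultured into wells holding 100 µL broth and incubated a further 72 h at 28 °C. MFC is the lowest concentration with no visible growth, taken as 99.5% kill of the original inoculum. Three independent experiments in duplicate.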

[19] = tested on: Aspergillus versicolor; test: Antifungal activity against Aspergillus versicolor ATCC 11730 after 72 hrs by microdilution method; format: functional; settings: ATCC 11730, 72 h; procedure, shortened: as §3
[20] = tested on: Aspergillus versicolor; test: Fungicidal activity against Aspergillus versicolor ATCC 11730 incubated for 72 hrs followed by sub-culturing on broth malt medium and measured after 72 hrs; format: functional; settings: ATCC 11730, 72 h; procedure, shortened: as §4
[21] = tested on: Aspergillus ochraceus; test: Antifungal activity against Aspergillus ochraceus ATCC 12066 after 72 hrs by microdilution technique; format: functional; settings: ATCC 12066, 72 h; procedure, shortened: as §3
[22] = tested on: Aspergillus ochraceus; test: Fungicidal activity against Aspergillus ochraceus ATCC 12066 incubated for 72 hrs followed by sub-culturing on broth malt medium and measured after 72 hrs; format: functional; settings: ATCC 12066, 72 h; procedure, shortened: as §4
[23] = tested on: Aspergillus niger; test: Antifungal activity against Aspergillus niger ATCC 6275 after 72 hrs by microdilution technique; format: functional; settings: ATCC 6275, 72 h; procedure, shortened: as §3
[24] = tested on: Aspergillus niger; test: Fungicidal activity against Aspergillus niger ATCC 6275 incubated for 72 hrs followed by sub-culturing on broth malt medium and measured after 72 hrs; format: functional; settings: ATCC 6275, 72 h; procedure, shortened: as §4
[25] = tested on: Trichoderma viride; test: Antifungal activity against Trichoderma viride IAM 5061 after 72 hrs by microdilution technique; format: functional; settings: IAM 5061, 72 h; procedure, shortened: as §3
[26] = tested on: Trichoderma viride; test: Fungicidal activity against Trichoderma viride IAM 5061 incubated for 72 hrs followed by sub-culturing on broth malt medium and measured after 72 hrs; format: functional; settings: IAM 5061, 72 h; procedure, shortened: as §4
[27] = tested on: Penicillium ochrochloron; test: Antifungal activity against Penicillium ochrochloron ATCC 9112 after 72 hrs by microdilution technique; format: functional; settings: ATCC 9112, 72 h; procedure, shortened: as §3
[28] = tested on: Penicillium ochrochloron; test: Fungicidal activity against Penicillium ochrochloron ATCC 9112 incubated for 72 hrs followed by sub-culturing on broth malt medium and measured after 72 hrs; format: functional; settings: ATCC 9112, 72 h; procedure, shortened: as §4
[29] = Antifungal activity against Penicillium funiculosum ATCC 36839 after 72 hrs by microdilution technique; format: functional; settings: Talaromyces pinophilus, ATCC 36839, 72 h; procedure, shortened: as §3
[30] = Fungicidal activity against Penicillium funiculosum ATCC 36839 incubated for 72 hrs followed by sub-culturing on broth malt medium and measured after 72 hrs; format: functional; settings: Talaromyces pinophilus, ATCC 36839, 72 h; procedure, shortened: as §4
[31] = tested on: Penicillium cyclopium; test: Antifungal activity against Penicillium verrucosum var. cyclopium food isolate after 72 hrs by microdilution technique; format: functional; procedure, shortened: as §3
[32] = tested on: Penicillium cyclopium; test: Fungicidal activity against Penicillium verrucosum var. cyclopium food isolate incubated for 72 hrs followed by sub-culturing on broth malt medium and measured after 72 hrs; format: functional; procedure, shortened: as §4

MIC [1] | MIC [3] | MIC [5] | MIC [7] | MIC [9] | MIC [11] | MIC [13] | MIC [15] | MIC [17] | MIC [19] | SMILES | MBC [2] | MBC [4] | MBC [6] | MBC [8] | MBC [10] | MBC [12] | MBC [14] | MBC [16] | MFC [18] | MFC [20] | also measured
30.4 µM (≈ 15 µg/mL) | 30.4 µM (≈ 15 µg/mL) | 30.4 µM (≈ 15 µg/mL) | 30.4 µM (≈ 15 µg/mL) | 30.4 µM (≈ 15 µg/mL) | 30.4 µM (≈ 15 µg/mL) | 30.4 µM (≈ 15 µg/mL) | 30.4 µM (≈ 15 µg/mL) | 4.46 ×10⁻² mM | 12.2 ×10⁻² mM | CCOc1ccc2c(c1)-c1c(ssc1=S)C(C)(C)N2C(=O)c1ccc(Cl)c([N+](=O)[O-])c1 | 60.9 µM (≈ 30 µg/mL) | 60.9 µM (≈ 30 µg/mL) | 60.9 µM (≈ 30 µg/mL) | 60.9 µM (≈ 30 µg/mL) | 60.9 µM (≈ 30 µg/mL) | 60.9 µM (≈ 30 µg/mL) | 60.9 µM (≈ 30 µg/mL) | 60.9 µM (≈ 30 µg/mL) | 12.2 ×10⁻² mM | 24.3 ×10⁻² mM | MIC [21]: 1.62 ×10⁻² mM; MFC [22]: 3.04 ×10⁻² mM; MIC [23]: 2.23 ×10⁻² mM; MFC [24]: 6.09 ×10⁻² mM; MIC [25]: 1.22 ×10⁻² mM; MFC [26]: 1.62 ×10⁻² mM; MIC [27]: 1.22 ×10⁻² mM; MFC [28]: 1.62 ×10⁻² mM; MIC [29]: 3.04 ×10⁻² mM; MFC [30]: 6.09 ×10⁻² mM; MIC [31]: 24.3 ×10⁻² mM; MFC [32]: 48.7 ×10⁻² mM
64.6 µM (≈ 30 µg/mL) | 96.9 µM (≈ 45 µg/mL) | 64.6 µM (≈ 30 µg/mL) | 258 µM (≈ 120 µg/mL) | 64.6 µM (≈ 30 µg/mL) | 129 µM (≈ 60 µg/mL) | 64.6 µM (≈ 30 µg/mL) | 96.9 µM (≈ 45 µg/mL) | 25.8 ×10⁻² mM | 12.9 ×10⁻² mM | COc1cc2c3c(c1)-c1c(ssc1=S)C(C)(C)N3C(=O)/C2=C1\SC(=S)NC1=O | 129 µM (≈ 59.9 µg/mL) | 129 µM (≈ 59.9 µg/mL) | 129 µM (≈ 59.9 µg/mL) | 517 µM (≈ 240 µg/mL) | 129 µM (≈ 59.9 µg/mL) | 258 µM (≈ 120 µg/mL) | 129 µM (≈ 60 µg/mL) | 129 µM (≈ 59.9 µg/mL) | 51.6 ×10⁻² mM | 25.8 ×10⁻² mM | MIC [21]: 1.72 ×10⁻² mM; MFC [22]: 3.23 ×10⁻² mM; MIC [23]: 25.8 ×10⁻² mM; MFC [24]: 51.6 ×10⁻² mM; MIC [25]: 1.72 ×10⁻² mM; MFC [26]: 3.23 ×10⁻² mM; MIC [27]: 3.23 ×10⁻² mM; MFC [28]: 6.46 ×10⁻² mM; MIC [29]: 12.9 ×10⁻² mM; MFC [30]: 25.8 ×10⁻² mM; MIC [31]: 25.8 ×10⁻² mM; MFC [32]: 51.6 ×10⁻² mM

Source: ChEMBL document CHEMBL4393701, “Appendix A. dithioloquinolinethiones as new potential multitargeted antibacterial and antifungal agents: Synthesis, biological evaluation and molecular docking studies” (2019)
